Bioassay records as filed in PubChem.
Shown are actives, neighbours in structure and some others; about 2.3% of the full set was active somewhere.
TRPC4 agonist: opens the mouse TRPC4 cation channel. Q9QUQ5. HEK293 TRPC4beta/mu-opioid, Fluo4 calcium fluorescence; active compounds read high. B-score at 10 µM. actives 0.49% (n = 310,000). AID 2237;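 active = B-score above 5 SD of library B-scores, and initial fluorescence ratio not above library mean plus 5 SD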;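 note: positive B-score marks a calcium rise read as TRPC4 activation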
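system = HEK293 cells stably co-expressing mouse TRPC4beta and mu-opioid receptor | schedule = Fluo4 dye loading 45 min at room temperature, 110 s recording | measure = B-scored integrated calcium fluorescence ratio | signal = Fluo4 calcium-sensitive dye fluorescence, kinetic, 1 Hz baseline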
TRPC4 PAM: allosterically enhances the mouse TRPC4 cation channel; Q9QUQ5; HEK293 TRPC4beta/mu-opioid, DAMGO EC20, Fluo-4 Ca2+ flux; active compounds read high; B-score at 10 µM; actives 0.42% (n = 310,000); AID 2227;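 active = B-score of calcium response area above 5 SD of library B-scores, with initial fluorescence ratio within 5 SD of library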;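 note: B-score of integrated fluorescence ratio over time as area under calcium response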
TRPC4 inh: inhibitors of mouse TRPC4 channel; HEK293 TRPC4beta/mu-opioid, DAMGO-evoked Fluo4 calcium flux; active compounds read low; B-score at 10 µM; actives 0.39% (n = 300,000);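 active = B-score over 3 SD under the library average, no early fluorescence shift, positive overall ratio signal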
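Material: HEK293 cells with stable TRPC4beta plus mu-opioid receptor expression / Probe or stimulus: DAMGO in two steps, submaximal then maximal / Compound: single concentration per test compound / Technique: kinetic Fluo4 fluorescence imaging of calcium influx / Read-out: per-well B score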
TRPC6 act: activates the mouse TRPC6 cation channel; Q61143; HEK293-TRPC6 membrane potential dye fluorescence; active compounds read high; B-score at 10 µM; actives 0.13% (n = 310,000); AID 2550;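 active = B-score of the integrated fluorescence ratio above library mean plus 3 SD, and starting fluorescence ratio within library mean plus 5 SD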;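 note: higher score means more depolarization so channel activation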
Target sequence (Q61143 whole entry, looked up): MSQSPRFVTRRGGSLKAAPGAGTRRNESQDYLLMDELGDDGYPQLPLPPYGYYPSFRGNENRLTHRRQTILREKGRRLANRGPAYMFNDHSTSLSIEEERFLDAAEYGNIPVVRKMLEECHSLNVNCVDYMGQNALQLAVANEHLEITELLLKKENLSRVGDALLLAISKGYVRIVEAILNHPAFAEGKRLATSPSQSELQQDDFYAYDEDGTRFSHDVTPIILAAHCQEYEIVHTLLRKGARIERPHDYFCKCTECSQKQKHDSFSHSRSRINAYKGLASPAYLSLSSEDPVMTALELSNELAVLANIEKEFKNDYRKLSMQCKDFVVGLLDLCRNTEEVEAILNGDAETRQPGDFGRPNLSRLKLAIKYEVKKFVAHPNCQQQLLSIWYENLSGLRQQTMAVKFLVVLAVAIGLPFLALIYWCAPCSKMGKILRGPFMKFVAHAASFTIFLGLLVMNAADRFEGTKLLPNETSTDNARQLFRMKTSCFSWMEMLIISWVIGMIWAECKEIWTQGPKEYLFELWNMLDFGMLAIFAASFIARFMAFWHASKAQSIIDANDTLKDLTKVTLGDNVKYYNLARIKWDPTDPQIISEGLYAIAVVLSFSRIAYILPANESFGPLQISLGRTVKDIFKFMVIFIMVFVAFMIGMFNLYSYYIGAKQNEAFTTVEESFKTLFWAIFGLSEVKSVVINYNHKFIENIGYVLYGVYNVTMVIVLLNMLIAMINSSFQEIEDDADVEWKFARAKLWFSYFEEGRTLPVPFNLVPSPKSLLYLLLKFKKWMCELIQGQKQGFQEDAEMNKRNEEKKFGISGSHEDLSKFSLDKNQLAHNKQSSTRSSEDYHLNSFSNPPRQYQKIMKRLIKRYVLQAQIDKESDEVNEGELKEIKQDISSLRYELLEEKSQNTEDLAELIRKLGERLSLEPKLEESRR
TRPC6 inhibitor: blocks the mouse TRPC6 cation channel; Q61143; HEK293-TRPC6, membrane potential dye, ACh-evoked depolarization; active compounds read low; B-score at 10 µM; actives 1.1% (n = 310,000); AID 2553;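 active = B-score under library mean minus 3 SD, initial fluorescence not abnormally high, positive integrated signal ratio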;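 note: B-score derived from integrated fluorescence ratio over the kinetic read; more negative B-score means stronger inhibition of depolarization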
* hit, by the source's call; i = inactive.

SMILES	TRPC4 agonist	TRPC4 PAM	TRPC4 inh	TRPC6 act	TRPC6 inhibitor
CCOc1nc(-c2ccc(Cl)cc2Cl)ccc1C#N	i	i	i	i	i
COc1ccc(N(C(=O)CNC(=O)c2ccco2)C(C(=O)NCC2CCCO2)c2ccccc2)cc1 (stereo not drawn)	i	11*	i	i	i
CCN(CC)CCNC(=O)c1cn(CC)c2ccc(S(=O)(=O)N3CCOCC3)cc2c1=O	i	i	i	i	i
O=C1CN(C(=O)c2ccc(Br)o2)C(c2ccccc2)c2cc(Br)ccc2N1 (stereo not drawn)	i	13*	i	i	i
Cc1cc(NCc2ccccc2)nc(N2CCOCC2)n1	i	i	-6*	i	i
CCOc1ccccc1NS(=O)(=O)c1ccc2[nH]c(=O)[nH]c2c1	i	13*	i	i	i
Cc1occc1C(=O)NNC(=S)NC(=O)COc1ccc(Cl)cc1Cl	87*	i	i	i	i
CCn1cc(CN2CCN(Cc3ccccc3)C(CCO)C2)c2ccccc21 (stereo not drawn)	58*	i	i	i	i
O=C(CCCN=C1NS(=O)(=O)c2ccccc21)OCC(=O)c1ccc(F)cc1	48*	i	i	i	i
O=C(Nc1ccc(Cl)c([N+](=O)[O-])c1)c1cnccn1	i	21*	i	i	i
COCCNC(=O)/C(C#N)=C/C=C/c1ccccc1	i	i	i	i	i
Cc1cccc(NC(=O)CSc2nnc(-c3cc(C)n(-c4ccccc4)c3C)o2)c1C	i	i	-7*	i	i
COc1ccc(NC(=O)CN(C)CC(=O)Nc2ccc3c(c2)CCC3)cc1	i	i	i	i	i
CCS(=O)(=O)N1CCC(C(=O)Nc2ccc(C(C)=O)cc2)CC1	i	i	i	i	i
CN(C)c1ccc(NC(=O)C2C3C=CC(C3)C2C(=O)O)cc1 (stereo not drawn)	i	21*	i	i	i
Cn1c(=O)c2c(ncn2CC(O)CNc2ccc(F)cc2)n(C)c1=O (stereo not drawn)	i	i	i	i	i
O=C(CN1CCN(Cc2ccc(Cl)cc2)C1=O)NCCCN1CCN(c2ccc(F)cc2)CC1	i	i	-6*	i	i
CCn1c(C)nc2cc(C(=O)N/N=C/c3cccc(O)c3O)ccc21	i	77*	i	i	i
CCn1ncc(S(=O)(=O)N2CCN(c3cccc(OC)c3)CC2)c1C	i	i	i	i	i
CCOC(=O)c1c(C)n(C)c2ccc(OCC(O)CNCCc3ccccc3)cc12 (stereo not drawn)	i	21*	i	i	i
CCOc1ccc(CCNC(=O)c2ccc3c(=O)[nH]c4c(C(=O)NC(C)C)sc(=S)n4c3c2)cc1	i	18*	i	i	i
CCN1CCN(C(=O)C2c3cc(OC)c(OC)cc3C(=O)N(C)C2c2ccc(SC)cc2)CC1 (stereo not drawn)	67*	i	i	i	i
Cc1cc(-c2ccc(C)c(S(=O)(=O)N3CCN(C(=O)c4ccco4)CC3)c2)on1	i	45*	i	i	i
CC1CN(C(=O)CCC(=O)NCCc2ccccc2)c2ccccc2O1 (stereo not drawn)	i	i	i	i	i
C=CCn1c(NC(C)c2cc(Cl)ccc2O)nc2ccccc21 (stereo not drawn)	i	i	-6*	i	i
SMILES	TRPC4 agonist	TRPC4 PAM	TRPC4 inh	TRPC6 act	TRPC6 inhibitor
CC(C)(C)c1cc[n+](-c2[nH]c(=O)sc2/C=N/N=C(\[O-])c2cccnc2)cc1	i	i	i	i	i
CCOc1ccc(N2C(=O)CC(Cc3ccccc3OC)C2=O)cc1 (stereo not drawn)	i	i	i	i	i
COc1cc(/C=C2\SC(=S)N(NC(=O)c3ccccc3OC)C2=O)ccc1O	i	i	i	i	i
COc1ccc(CSCCN)cc1Cl	103*	i	i	i	i
Cc1csc2c(N3CCN(C(=S)Nc4ccc(F)cc4F)CC3)ncnc12	124*	i	i	i	i
N=C1C2=C3Sc4ccccc4N3CCCC2=NN1c1cccc(S(=O)(=O)O)c1	i	i	i	i	i
COc1ccc([N+](=O)[O-])cc1NC(=O)c1ccc(Br)s1	i	i	i	i	i
CC1CC(C)CN(CCC(=O)Nc2cccc(Cl)c2)C1 (stereo not drawn)	60*	i	i	i	i
O=C(CN1CCN(c2ccc([N+](=O)[O-])cc2)CC1)c1ccccc1	i	11*	i	i	i
CCCc1nc2ccccc2c(C(=O)OC(C)C(=O)NCc2ccc3c(c2)OCO3)c1CC (stereo not drawn)	i	i	i	i	i
O=C(NC(=S)NNC(=O)c1ccccc1[N+](=O)[O-])c1ccc(Br)cc1	142*	i	i	i	i
Cc1ccc(Nc2nnc(SCC(=O)NC(Cc3c[nH]c4ccccc34)C(=O)O)s2)cc1 (stereo not drawn)	i	i	i	i	i
CSCCC(NS(=O)(=O)/C=C/c1ccccc1)C(=O)NCCc1ccc(S(N)(=O)=O)cc1 (stereo not drawn)	i	i	i	i	i
COc1ccc(-c2cc(C3CCN(c4cc(Cl)nc(N)n4)CC3)[nH]n2)cc1	i	38*	i	i	i
O=C(NCc1ccccn1)C(F)(F)C(F)(F)C(=O)NCc1ccccn1	i	i	i	i	i
O=C1c2ccc(Oc3ccc4c(c3)C(=O)N(CCCO)C4=O)cc2C(=O)N1CCCO	71*	i	i	i	i
CCc1cc(=O)oc2c(CNCc3ccccc3F)c(O)c(Cl)cc12	i	17*	i	i	i
CCN1CCN(c2ccc(S(=O)(=O)N3CCOCC3)cc2NC(=O)c2ccccc2SC)CC1	175*	i	i	i	i
CN1C2CCC1CC(OC(=O)c1c[nH]c3ccccc13)C2 (stereo not drawn)	i	i	i	i	i
Cc1noc(/C=C/c2cccs2)c1S(=O)(=O)N1CCC(C(=O)NCCCN2CCCC(C)C2)CC1 (stereo not drawn)	i	10*	i	i	i
O=C(C1CCN(S(=O)(=O)c2ccc(Br)cc2)CC1)N1CCOCC1	i	i	i	i	i
CC1CC(C)CN(CCCNC(=O)C2CCCN(S(=O)(=O)N3CC(C)CC(C)C3)C2)C1 (stereo not drawn)	i	i	i	i	i
CCN1C(=O)C2(C(C(=O)c3cc4ccccc4o3)=C(O)C(=O)N2CCCN(C)C)c2ccccc21 (stereo not drawn)	i	i	i	i	i
CCOc1cc(N2CCOCC2)c(OCC)cc1NC(=O)c1ccc2ccccc2n1	i	11*	i	i	i
CCOc1cc(O)c(-c2[nH]ncc2-c2nc(C)cs2)cc1CC	i	20*	i	i	i
COc1nc(NCCc2ccc(OC)c(OC)c2)nc(Nc2ccccc2)n1	i	i	i	i	i
CCN1CCN(C(=O)N(CC(=O)Nc2ccc(C(N)=O)cc2)S(=O)(=O)c2ccc(C)cc2)CC1	i	i	-6*	i	i
